Experimental data published in article PMC8320079 (ACS Omega, 2021).
Where “and” joins values, the source holds several entries; their conditions need not be identical. Equal values may be shown once.

Legend:
[1] = tested on: peripheral blood mononuclear cells (PBMCs); assay: MTT-based cell viability assay, normal cells; details: for IC50: PBMCs (normal cells), 24 h, mean ± S.D.
How it was run: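 Nontumorigenic PBMCs were exposed 24 h to test compound at 0 and 0.01–400 μM in PBS (pH 7.4), using the same culture and dosing conditions as the tumour lines. MTT formazan was read at 570 nm. Percent cytotoxicity was plotted against log concentration, and IC50 taken from a nonlinear fit (bottom and top asymptotes, centre, Hill slope). Cisplatin reference; mean ± S.D.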

[2] = tested on: Ehrlich ascites carcinoma (EAC) cells; assay: MTT-based cell viability assay, EAC cells; details: for SI PBMC/EAC: selectivity index IC50 (PBMC)/IC50 (EAC); for IC50: EAC cells, MTT, 24 h, mean ± S.D.
How it was run: (§1)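 Test compound dilutions in PBS (pH 7.4), 0 and 0.01–100 μM, applied for 24 h. DL cells were grown in RPMI-1640 with 10% FBS and antibiotics at 37 °C, 5% CO2, and subcultured at 80% confluency. Formazan was read at 570 nm. IC50 came from a four-parameter nonlinear fit of % cytotoxicity versus log concentration. Cisplatin reference; mean ± S.D., n = 3. SI = IC50(PBMC)/IC50(DL or EAC); PBMCs were tested at 0.01–400 μM.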

[3] = tested on: Dalton's lymphoma (DL) cells; assay: MTT-based cell viability assay, DL cells; details: for SI PBMC/DL: selectivity index IC50 (PBMC)/IC50 (DL); for IC50: DL cells, MTT, 24 h, mean ± S.D.
How it was run: as §1

DL cell line = assay: Apoptosis, AO/EB dual staining, DL cells; type: cell-based; details: 24 h
EAC cell line = assay: Apoptosis, AO/EB dual staining, EAC cells; type: cell-based; details: 24 h
How it was run: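 Cells (1 × 10^6) exposed 24 h to test compound at 0.01, 0.1, 0.5, 1, 5 and 10 μM; washed twice with PBS (pH 7.4); stained 5 min in a dark cold room with acridine orange and ethidium bromide, 100 μg/mL each in PBS. Fluorescence microscopy in three replicates, about 1000 cells counted per group; orange/red nuclei scored as apoptotic (%). Cisplatin reference; mean ± S.D., n = 3, one-way ANOVA.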

[4] = Solubility noted as property of the isolated complex; type: physicochemical; details: qualitative
[5] = DMSO-d6 stability study by 31P{1H} and 1H NMR; type: physicochemical; details: for stability over time in DMSO-d6: 31P{1H} and 1H NMR at time intervals over 6 h

Molecule | IC50 [1] [µM] | SI PBMC/EAC [2] | SI PBMC/DL [3] | cytotoxicity in normal cells, in words ([1]; PBMCs) | apoptosis-inducing ability (DL cell line) | apoptosis-inducing ability (EAC cell line) | IC50 [2] [µM] | IC50 [3] [µM] | solubility in DMSO [4] | stability over time in DMSO-d6 [5] | stability in DMSO (properties line of the synthesis) [5]
Cc1ccc(C(C)C)cc1.[Cl][Os-]([Cl])[P+](c1ccccc1)(c1ccccc1)c1ccccc1 [Compound 3, [OsCl2(η^6-p-cymene)(PPh3)]] | 149.9 ± 1.2 | 1.22 | 1.33 |  |  |  |  |  |  |  | 
Cc1ccc(C(C)C)cc1.[Cl][Ge-]([Cl])[Cl].[Cl][Os-]1[P+](c2ccccc2)(c2ccccc2)C[P+]1(c1ccccc1)c1ccccc1 [Compound 8, [OsCl(η^6-p-cymene)(κ^2-dppm)]^+GeCl3^–] | 161 ± 2.8 | 8.86 | 19.42 | negligible cytotoxicity | stronger apoptosis-inducing ability than the rest of the tested compounds | inducing apoptotic cell death | 18.2 ± 0.05 | 8.3 ± 0.05 | sparingly soluble | some decomposition of the complex occurs | somewhat stable in DMSO
Cc1ccc(C(C)C)cc1.[Cl][Os-]1[P+](c2ccccc2)(c2ccccc2)C[P+]1(c1ccccc1)c1ccccc1.[Cl][Sn-]([Cl])[Cl] [Compound 10, [OsCl(η^6-p-cymene)(κ^2-dppm)]^+SnCl3^–] | 145 ± 1.8 | 6.78 | 9.18 |  |  |  | 21.4 ± 0.57 | 15.8 ± 0.05 | readily soluble | stable in DMSO-d6 for as long as 6 h | stable in DMSO
N.N.[Cl][Pt][Cl] [cisplatin, reference compound] | 15.04 ± 0.05 | 40.64 | 79.2 and 79.15 |  |  |  | 0.37 ± 0.1 | 0.19 ± 0.07 |  |  | 
[OsCl(η^6-p-cymene)(PPh3)(GeCl3)] [Compound 7] | 397.6 ± 3.5 | 3.83 | 4.28 |  |  |  |  | 93 ± 2.8 | sparingly soluble | somewhat less stable in DMSO-d6 | unstable in DMSO
[OsCl(η^6-p-cymene)(PPh3)(SnCl3)] [Compound 11] |  | 4.90 | 6.72 |  |  |  | 87.3 ± 1.6 | 63.7 ± 1.3 | soluble in DMSO |  | 
